HGIII-sPLA2 inh = Blocks human group III sPLA2 activity. QFRET BODIPY PC-A2 liposome hydrolysis, fluorescence. Q9NZ20. 370,000 tested, 0.56% active. inhibition, % at 12.2 µM;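 active = inhibition above mean plus 3 SD of compounds lying within the high and low control bounds, cut at about 19% in these data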;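 also: 0% = median of test compound wells and 100% = no enzyme DMSO wells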
Target sequence (Q9NZ20 whole entry, looked up): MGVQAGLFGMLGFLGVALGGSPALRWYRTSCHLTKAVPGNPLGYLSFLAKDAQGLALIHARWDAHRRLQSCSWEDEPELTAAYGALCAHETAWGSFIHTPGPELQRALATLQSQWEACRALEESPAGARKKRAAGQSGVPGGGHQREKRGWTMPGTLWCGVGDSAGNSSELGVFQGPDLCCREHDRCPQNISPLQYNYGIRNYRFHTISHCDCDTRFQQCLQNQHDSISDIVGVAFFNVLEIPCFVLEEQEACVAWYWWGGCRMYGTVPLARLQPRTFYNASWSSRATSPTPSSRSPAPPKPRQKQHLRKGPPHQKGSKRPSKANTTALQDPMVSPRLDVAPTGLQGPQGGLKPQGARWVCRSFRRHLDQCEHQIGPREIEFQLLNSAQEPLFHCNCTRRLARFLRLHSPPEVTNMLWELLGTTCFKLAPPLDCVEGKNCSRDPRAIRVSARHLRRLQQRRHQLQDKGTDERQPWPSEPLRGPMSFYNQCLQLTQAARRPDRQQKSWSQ
Tb MetRS inh = blocks T. brucei methionyl-tRNA synthetase activity; purified T. brucei MetRS, ATP depletion, Kinase-Glo luminescence; inhibition, % at 11.9 µM; 360,000 tested, 0.4% active;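 active = inhibition above a per-plate cutoff of the control wells' mean inhibition plus 3 SD, cut at about 5.5% in these data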;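 also: 0% = DMSO wells median and 100% = median of wells with control inhibitor compound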
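Dosing: 11.9 µM compound single dose, 0.9% DMSO; Assay system: purified T. brucei MetRS enzyme; Measured by: Kinase-Glo luciferase luminescence reporting remaining unconsumed ATP; Schedule: 15 min plus 2 h at 25 °C.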
DAGLB inhibitor = blocks human DAGLB lipase activity. Q8NCG7. HEK293T DAGLB membrane lysate, EnzChek fluorogenic substrate. inhibition, % at 5.17 µM. 340,000 tested, 0.059% active. AID 504411; in the data active = inhibition above about 34%;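 also: 0% = enzyme with vehicle and 100% = wells lacking enzyme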
PLC-gamma1 inh = blocks human PLC-gamma1 enzyme activity. purified PLC-gamma1, fluorogenic substrate, fluorescence. inhibition, % at 12.2 µM. 370,000 tested, 0.84% active. AID 720700; in the data active = inhibition above about 9.5%
PLCb3 inh = PLC-beta3 (human) inhibition, primary screen; Q01970; Purified PLC-beta3, fluorogenic substrate, fluorescence; inhibition, % at 12.2 µM; 370,000 tested, 0.18% active; AID 720704;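 also: 0% = median of compound wells on plate and 100% = full blocker control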
PLCgamma1 ctr = inhibits human PLC-gamma1 in PLC-beta3 counter-screen | shares compounds with PLC-gamma1 inh | purified PLC-gamma1, fluorogenic substrate, fluorescence | inhibition, % at 12.3 µM | 3,300 tested, 3.1% active; in the data active = inhibition above about 9.5%
PLCbeta3 conf = human PLC-beta3 inhibition, confirmation; shares compounds with PLC-gamma1 inh; purified PLC-beta3, fluorogenic substrate fluorescence; inhibition, % at 12.3 µM; 3,300 tested, 1% active; AID 743261
Active calls of the source: *. Rows were chosen to be rich in hits. Some 1.9% of all compounds tested hit in one or more screens of this group. Rule as the data show it, unless noted: active = inhibition above about 11%; inactive = the rest.

Results for Nc1ncccc1OCc1cccc(C(F)(F)F)c1 ?
HGIII-sPLA2 inh: -0.9; Tb MetRS inh: -1.2; DAGLB inhibitor: 0.0; PLC-gamma1 inh: -1.1; PLCb3 inh: -8.3

Results for CN1CCC(N[C@@H](Cc2c[nH]c3ccccc23)C(=O)NCCCc2ccccc2)(C(=O)NCCc2c[nH]c3ccccc23)CC1 ?
HGIII-sPLA2 inh: -59.2; PLC-gamma1 inh: 6.7; PLCb3 inh: 6.9

How did O=C(Nc1nc(-c2ccccc2)c(C(=O)c2ccccc2)s1)c1ccc(S(=O)(=O)N2CCCCC2)cc1 do in these assays?
HGIII-sPLA2 inh: -7.0; Tb MetRS inh: 0.5; DAGLB inhibitor: 1.0; PLC-gamma1 inh: 4.9; PLCb3 inh: 1.9

Results for CCCCN1CCN(C2=Nc3ccccc3Sc3ccccc32)CC1 ?
HGIII-sPLA2 inh: 4.3; PLC-gamma1 inh: 3.9; PLCb3 inh: 3.0

What do the screens show for `COC(=O)c1ccc(Cl)c(NC(=O)CN(c2ccc(OC)cc2)S(=O)(=O)c2ccccc2)c1`?
HGIII-sPLA2 inh: -17.0; Tb MetRS inh: -1.1; DAGLB inhibitor: -6.1; PLC-gamma1 inh: 13.5*; PLCb3 inh: 8.2; PLCgamma1 ctr: -1.4; PLCbeta3 conf: -5.2

How did CCc1noc(C)c1C(=O)N1CCN(CC(=O)OC)CC1 do in these assays?
HGIII-sPLA2 inh: 6.4; PLC-gamma1 inh: 0.0; PLCb3 inh: 4.7

How did CCN(CC)C(=O)C1=C(C)N(CCCOC)C(=O)C(CC(=O)NCc2ccco2)C1 (stereo not given) do in these assays?
HGIII-sPLA2 inh: 6.6; Tb MetRS inh: -0.8; DAGLB inhibitor: -1.6; PLC-gamma1 inh: 7.0; PLCb3 inh: 4.4

What do the screens show for `C/C(=N/NC(=O)c1cccs1)c1ccc(NC(=O)COc2ccc(Cl)cc2Cl)cc1`?
HGIII-sPLA2 inh: -0.2; Tb MetRS inh: -0.2; DAGLB inhibitor: -0.5; PLC-gamma1 inh: 0.3; PLCb3 inh: 11.5*; PLCgamma1 ctr: -27.9; PLCbeta3 conf: -27.6

How did CC(=O)c1ccc(NS(=O)(=O)c2ccc([N+](=O)[O-])cc2)cc1 do in these assays?
HGIII-sPLA2 inh: -4.6; Tb MetRS inh: -0.2; DAGLB inhibitor: -1.9; PLC-gamma1 inh: 7.0; PLCb3 inh: 17.3*; PLCgamma1 ctr: -0.3; PLCbeta3 conf: 0.1

What do the screens show for `CCn1nc([N+](=O)[O-])c(C(C#N)c2nc3ccccc3n2C)c(Cl)c1=O` (stereo not given)?
HGIII-sPLA2 inh: 6.2; Tb MetRS inh: 0.2; DAGLB inhibitor: 29.6; PLC-gamma1 inh: -6.4; PLCb3 inh: -7.1

Results for Cc1cccc(CN2[C@@H](C)[C@H](c3ccccc3)Oc3cc(Br)ccc3S2(=O)=O)c1 ?
HGIII-sPLA2 inh: 1.8; PLC-gamma1 inh: 4.9; PLCb3 inh: 1.9

What do the screens show for `COC(=O)[C@]12C[C@H](CC(=O)NCCc3ccccc3OC)C(=O)N(Cc3ccco3)C1=C[C@H](C1CCCC1)O[C@@H]2C`?
HGIII-sPLA2 inh: -19.8; PLC-gamma1 inh: 0.9; PLCb3 inh: -0.3

Results for Cc1ccc2nc(NC(=O)C3CCN(S(=O)(=O)c4cnc[nH]4)CC3)sc2c1 ?
HGIII-sPLA2 inh: -49.9; Tb MetRS inh: -1.0; DAGLB inhibitor: 0.3; PLC-gamma1 inh: 9.6*; PLCb3 inh: 5.7; PLCgamma1 ctr: -8.8; PLCbeta3 conf: 0.1

Results for COC(=O)c1ccc2c(C(C)c3ccccc3O)c[nH]c2c1 (stereo not given) ?
HGIII-sPLA2 inh: -62.2; PLC-gamma1 inh: -85.8; PLCb3 inh: -114.4

How did CC12CCC(=O)C=C1CCC1C2C(O)CC2(C)C1CCC2(O)C(=O)CO (stereo not given) do in these assays?
HGIII-sPLA2 inh: 14.3; Tb MetRS inh: -1.1; DAGLB inhibitor: -0.2; PLC-gamma1 inh: 10.9*; PLCb3 inh: -2.2; PLCgamma1 ctr: -5.9; PLCbeta3 conf: 1.1

Results for Cc1ccc(NC(=O)NNS(=O)(=O)c2ccc(Br)cc2)cc1 ?
HGIII-sPLA2 inh: -11.6; Tb MetRS inh: 1.5; DAGLB inhibitor: -0.8; PLC-gamma1 inh: 4.6; PLCb3 inh: 1.6

How did CC1CCCN(C(=O)c2ccc(NS(=O)(=O)c3cccc([N+](=O)[O-])c3)cc2)C1 (stereo not given) do in these assays?
HGIII-sPLA2 inh: -14.4; Tb MetRS inh: 0.1; DAGLB inhibitor: 4.0; PLC-gamma1 inh: 15.7*; PLCb3 inh: -3.5; PLCgamma1 ctr: -7.2; PLCbeta3 conf: -2.0

How did O=C(O)CCSc1nnc(COc2ccc([N+](=O)[O-])cc2)n1-c1ccccc1 do in these assays?
HGIII-sPLA2 inh: 3.8; Tb MetRS inh: -0.2; DAGLB inhibitor: -0.3; PLC-gamma1 inh: 10.8*; PLCb3 inh: -3.5; PLCgamma1 ctr: -0.2; PLCbeta3 conf: 2.1

What do the screens show for `COC(=O)c1ccc(Sc2ccc(C)cc2)c(N)c1`?
HGIII-sPLA2 inh: 1.6; Tb MetRS inh: -0.8; DAGLB inhibitor: -5.7; PLC-gamma1 inh: -170.9; PLCb3 inh: -259.6

How did CN(CCOC(=O)c1cc2ccccc2o1)C1CN(Cc2cn(Cc3ccc([N+](=O)[O-])cc3)nn2)S(=O)(=O)C1 (stereo not given) do in these assays?
HGIII-sPLA2 inh: -7.6; PLC-gamma1 inh: -0.1; PLCb3 inh: 4.1

What do the screens show for `CC(C)(C)OC(=O)C[C@@H]1C/C=C\C[C@H](CC(=O)N(CCO)Cc2ccccc2)C(=O)NCCOC1=O`?
HGIII-sPLA2 inh: 11.3; Tb MetRS inh: -0.2; DAGLB inhibitor: -2.5; PLC-gamma1 inh: 6.1; PLCb3 inh: 16.6*; PLCgamma1 ctr: -9.4; PLCbeta3 conf: -5.9

How did Cc1ccc(S(=O)(=O)NC(=O)C2(C)CCN2C(=O)Cc2cccs2)cc1 (stereo not given) do in these assays?
HGIII-sPLA2 inh: 15.8; Tb MetRS inh: -0.3; PLC-gamma1 inh: -0.8; PLCb3 inh: 1.1

How did COc1ccccc1/C=C/C(=O)OCCN1C(=O)c2ccccc2C1=O do in these assays?
HGIII-sPLA2 inh: -2.0; Tb MetRS inh: -0.5; DAGLB inhibitor: -8.2; PLC-gamma1 inh: 10.9*; PLCb3 inh: -4.2; PLCgamma1 ctr: -14.0; PLCbeta3 conf: -11.9

How did CCn1nc(C)c(NC(=O)CSc2nnc(-c3ccco3)n2C)c1C do in these assays?
HGIII-sPLA2 inh: 4.9; Tb MetRS inh: -1.4; DAGLB inhibitor: 3.9; PLC-gamma1 inh: 7.3; PLCb3 inh: 10.9*; PLCgamma1 ctr: -2.1; PLCbeta3 conf: 2.2

What do the screens show for `Cc1cc(C)n(-c2nc3ccccc3c(=O)n2OC2CCCCC2)n1`?
HGIII-sPLA2 inh: 7.2; Tb MetRS inh: -1.9; DAGLB inhibitor: -4.4; PLC-gamma1 inh: 4.9; PLCb3 inh: 14.6*; PLCgamma1 ctr: -8.2; PLCbeta3 conf: -4.8

What do the screens show for `COC(=O)C[C@H]1CC[C@H]2[C@H](COc3ccc(NC(=O)c4ccccc4F)cc3C(=O)N2C)O1`?
HGIII-sPLA2 inh: 6.2; PLC-gamma1 inh: -0.7; PLCb3 inh: -0.9

Results for Cc1noc(C)c1S(=O)(=O)N1CCCc2nc(-c3ccc(F)cc3)ccc21 ?
HGIII-sPLA2 inh: -2.8; PLC-gamma1 inh: 1.7; PLCb3 inh: -1.4

Results for COc1ccccc1-c1cc(N)n(S(=O)(=O)c2cccc3nsnc23)n1 ?
HGIII-sPLA2 inh: 4.0; Tb MetRS inh: -0.9; DAGLB inhibitor: 1.9; PLC-gamma1 inh: 11.8*; PLCb3 inh: 3.2; PLCgamma1 ctr: -2.4; PLCbeta3 conf: 2.5
